# Compound activity as filed in PubChem BioAssay.
# TRPC6 inhibitor = blocks the mouse TRPC6 cation channel. Q61143. B-score at 10 µM. 1.1% of 310,000 active. HEK293-TRPC6, membrane potential dye, ACh-evoked depolarization; hits give low values;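 active = B-score under library mean minus 3 SD, initial fluorescence not abnormally high, positive integrated signal ratio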;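 note: B-score derived from integrated fluorescence ratio over the kinetic read; more negative B-score means stronger inhibition of depolarization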
# TRPC4 PAM = allosterically enhances the mouse TRPC4 cation channel; Q9QUQ5; HEK293 TRPC4beta/mu-opioid, DAMGO EC20, Fluo-4 Ca2+ flux; hits give high values; B-score at 10 µM; 0.42% of 310,000 active; AID 2227;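 active = B-score of calcium response area above 5 SD of library B-scores, with initial fluorescence ratio within 5 SD of library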
# TRPC4 agonist = TRPC4 (mouse) channel activation. Q9QUQ5. HEK293 TRPC4beta/mu-opioid, Fluo4 calcium fluorescence; hits give high values. B-score at 10 µM. 0.49% of 310,000 active;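 active = B-score above 5 SD of library B-scores, and initial fluorescence ratio not above library mean plus 5 SD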;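 note: positive B-score marks a calcium rise read as TRPC4 activation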
#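 Test system: HEK293 cells stably co-expressing mouse TRPC4beta and mu-opioid receptor | Schedule: Fluo4 dye loading 45 min at room temperature, 110 s recording | Measured by: Kinetic Fluo4 calcium fluorescence, 5 s baseline at 1 Hz | Evaluation: B score of integrated ratio | Controls: Buffer (low) and maximal DAMGO (high)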
# TRPC6 act = activators of mouse TRPC6 channel. Q61143. B-score at 10 µM. 0.13% of 310,000 active. HEK293-TRPC6 membrane potential dye fluorescence; hits give high values. AID 2550;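 active = B-score of the integrated fluorescence ratio above library mean plus 3 SD, and starting fluorescence ratio within library mean plus 5 SD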;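 note: higher score means more depolarization so channel activation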
# TRPC4 inh = TRPC4 (mouse) channel inhibition. HEK293 TRPC4beta/mu-opioid, DAMGO-evoked Fluo4 calcium flux; hits give low values. AID 2247. Q9QUQ5. 0.39% of 300,000 active. B-score at 10 µM;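 active = B-score over 3 SD under the library average, no early fluorescence shift, positive overall ratio signal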
#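 System: stable TRPC4beta/mu-opioid receptor HEK293 cells; Dosing: single-point compound dosing; Measured by: Fluo4 Ca2+ flux fluorescence; Read-out basis: per-well B score of integrated baseline-normalized Fluo4 ratio.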
# HEK293 MPD ctr = counter-screen for TRPC6 modulators: effect in parental HEK293 cells | shares compounds with TRPC6 inhibitor | membrane potential dye fluorescence | membrane potential signal change, % at 10 µM | 51% of 2,400 active;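 active = membrane potential signal moves up or down beyond 5 SD from buffer-only wells, on both duplicate plates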
# HEK293 MPD ctr 2 = second counter-screen for TRPC6 modulators: effect in parental HEK293 cells; shares compounds with TRPC6 inhibitor; membrane potential dye fluorescence; after compound, maximal acetylcholine stimulation; inhibition, % at 10 µM; 14% of 2,400 active; AID 488926;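 active = membrane potential signal drops by more than 5 SD from the mean control signal, in both duplicate plates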
# TRPC4/MOR mod = mouse TRPC4 off-target activity of TRPC6 modulators; shares compounds with TRPC6 inhibitor; HEK293 TRPC4/mu-opioid, membrane potential fluorescence; 69% of 2,400 active; percent change from control (negative = decrease, positive = increase), % at 10 µM;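 active = membrane potential signal moved up or down beyond 5 SD of buffer control wells, in both duplicate plates, actives on both sides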
# TRPC4/MOR inh 2 = second check of whether TRPC6 modulators also affect mouse TRPC4; shares compounds with TRPC6 inhibitor; HEK293 TRPC4/mu-opioid, membrane potential dye fluorescence; stimulated with maximal-effect DAMGO; inhibition, % at 10 µM; 55% of 2,400 active; AID 488928;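 active = drop in membrane potential signal beyond 5 SD of the control wells in both duplicate plates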;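 note: TRPC4 counter screen for TRPC6 hits run under conditions tuned for TRPC6 not TRPC4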
# TRPC6 inh conf = mouse TRPC6 inhibitor confirmation; shares compounds with TRPC6 inhibitor; HEK293-TRPC6, membrane potential dye, ACh-evoked depolarization; inhibition, % at 10 µM; 43% of 3,300 active;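 active = fluorescence ratio falls more than 5 SD below the full-stimulation control mean, in both duplicate runs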;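 note: integrated fluorescence ratio of peak minus minimum over baseline after agonist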
# TRPC6 act conf = mouse TRPC6 activator confirmation. shares compounds with TRPC6 inhibitor. HEK293-TRPC6 membrane potential dye fluorescence, FDSS. activation, % at 10 µM. 11% of 2,800 active;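 active = ratio signal rise beyond 5 SD above unstimulated control wells' mean, seen in both duplicate runs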
# Hits are given with their value; . = inactive; / = no result given. Shown are actives, neighbours in structure and some others; about 2.3% of the full set was active somewhere.
SMILES,TRPC6 inhibitor,TRPC4 PAM,TRPC4 agonist,TRPC6 act,TRPC4 inh,HEK293 MPD ctr,HEK293 MPD ctr 2,TRPC4/MOR mod,TRPC4/MOR inh 2,TRPC6 inh conf,TRPC6 act conf
Cc1cc(N2CCN(c3ccc(C(F)(F)F)cc3[N+](=O)[O-])CC2)c2ccccc2n1,-6.3,.,.,.,.,.,.,-12%,67%,.,.
COc1cccc2c1nc(C)c1cc(C)oc12,-5.8,.,.,.,.,-316%,.,-54%,42%,.,.
CCn1c(/C=C/Nc2ccccc2)[n+](CC)c2ccc(Cl)cc21,-5.2,.,.,.,.,-186%,.,-34%,56%,50%,.
CCC(C)N1CCC(Oc2ccc(C(=O)NCc3ccccn3)cc2)CC1 (stereo not given),.,.,.,.,.,/,/,/,/,/,/
CN(CC(=O)Nc1ccc(F)c(F)c1F)C(=O)c1ccc2c(c1)OCCO2,.,.,.,.,.,/,/,/,/,/,/
O=C(N/N=C/c1sc(N2CCOCC2)nc1-c1ccccc1)c1cccc(S(=O)(=O)N2CCCC2)c1,-5.9,.,.,.,.,454%,.,-56%,.,.,.
COc1ccc(C2(c3ccc(OC)cc3)NC(=O)NC2=O)cc1,.,.,.,.,.,/,/,/,/,/,/
CCOc1ccc(N2CC(C(=O)Nc3ccccc3C(=O)NC3CC3)CC2=O)cc1 (stereo not given),.,.,.,.,.,/,/,/,/,/,/
CCN(Cc1ccccc1)C(=O)COC(=O)Cn1cnc2ccccc21,.,.,.,.,.,/,/,/,/,/,/
CCN(CC)C(=S)Oc1ccc(Cl)cc1Cl,.,.,.,.,.,/,/,/,/,/,/
CCOc1ccc2[nH]c3c(N4CCc5ccccc5C4)ncnc3c2c1,-6.5,.,.,.,.,.,.,.,52%,.,.
O=[N+]([O-])c1ccc(NCCCNS(=O)(=O)c2ccccc2)c(Cl)c1,.,.,.,.,.,/,/,/,/,/,/
Cc1ccccc1N(C(=O)c1snc(C(N)=O)c1N)C(C(=O)NCc1ccccc1)c1ccc(O)cc1 (stereo not given),.,.,.,.,.,/,/,/,/,/,/
O=C1S/C(=C\c2ccc(N3CCOCC3)o2)C(=O)N1Cc1c(F)cccc1Cl,.,17,43,28.4,.,226.0%,.,117.0%,.,.,.
Cc1ccc(-c2c[n+](Cc3cccc(Cl)c3)c3n2CCC3)cc1,-5.1,.,.,.,-6,-147%,.,-24%,84%,.,.
O=S(=O)(c1cccc(F)c1)N1CCCN(c2ccc(C(F)(F)F)cn2)CC1,.,.,.,.,.,/,/,/,/,/,/
COc1ccc(C(C(=O)NCc2ccccc2)N(C(=O)c2snc(C(N)=O)c2N)c2ccccc2OC)cc1 (stereo not given),.,.,.,.,.,/,/,/,/,/,/
Brc1ccc(N/N=C(/N=Nc2nn[nH]n2)c2ccccc2)cc1,-11,.,.,.,-6,-256%,.,-44%,91%,65%,.
CCOc1cccc2sc(N(CCCN(C)C)C(=O)c3ccc(S(=O)(=O)N(C)c4ccccc4)cc3)nc12,-6.6,.,.,.,.,.,.,.,71%,.,.
COC1=C(Nc2ccc(C)cc2)C(=O)c2ccccc2C1=O,.,.,.,.,.,/,/,/,/,/,/
